Assay results published in PMC9597438 (Journal of Ginseng Research, 2022).

Tests used:
HeLa cells [1] = assay: Cell migration assay; format: cell-based, human; conditions: 3, 10, 30 μM, 12 h, vs control group
Method in brief: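 Scratch assay: HeLa cells (1×10^5/well) adhered for 24 h, were scratched with a sterile pipette tip, washed three times in PBS and switched to serum-free medium. Cells got 3, 10 or 30 µM for 12 h. The same fields were imaged at 200×, and migration was scored as final versus initial gap width.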

HeLa cells [2] = assay: Colony formation assay; format: cell-based, human; conditions: HeLa cells, 3, 10, 30 μM, 10 days
Method in brief: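 HeLa cells (1×10^3/well, 6-well) were plated for 12 h and given fresh medium with 3, 10 or 30 µM. They grew 10 days until colonies were visible, then were fixed in 10% formaldehyde, stained with 1% crystal violet, washed in PBS and air-dried.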

[3] = test system: HIF-1α protein expression in HeLa cells; assay: Western blotting of HIF-1α in HeLa cells; format: cell-based, human; conditions: 1% O2, 12 h, 3, 10, 30 μM, nuclear extract
Method in brief: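 HeLa cells were held 12 h under normoxia or hypoxia (1% O₂) with 3, 10 or 30 µM. Nuclear extracts were quantified by BCA, and 30 µg per lane was resolved by SDS-PAGE and transferred to PVDF. Membranes were blocked in 5% nonfat milk, probed with anti-HIF-1α overnight at 4 °C, then secondary for 2 h, and detected by chemiluminescence. Three independent experiments.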

HeLa cells [4] = assay: Transwell invasion assay; format: cell-based, human; conditions: HeLa cells, 3, 10, 30 μM, vs control
Method in brief: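 Matrigel-coated Transwell inserts were loaded with HeLa cells pretreated with or without 3, 10 or 30 µM, in serum-free DMEM in the upper chamber; the legend gives 12 h exposure. The lower chamber held DMEM with 10% FBS. After 24 h invasion at 37 °C, cells on the lower side were fixed in 4% paraformaldehyde, stained with 0.1% crystal violet and photographed at 200×.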

[5] = test system: Bcl-2 expression in HeLa cells; assay: Western blotting of Bcl-2 in HeLa cells; format: cell-based, human; conditions: HeLa cells, 3, 10, 30 μM, 12 h, vs control group
Method in brief: (§1)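 HeLa cells were treated with or without 3, 10 or 30 µM for 12 h. Whole-cell extracts were separated by SDS-PAGE, transferred to PVDF and blocked in 5% nonfat milk. Blots were probed overnight at 4 °C for the named protein (Bax, Bcl-2, MMP-9 or cleaved caspase-3), then secondary for 2 h, with chemiluminescent detection. Three independent experiments.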

[6] = test system: cleaved caspase-3 expression in HeLa cells; assay: Western blotting of cleaved caspase-3 in HeLa cells; format: cell-based, human; conditions: HeLa cells, 3, 10, 30 μM, 12 h, concentration-dependent
Method in brief: as §1

[7] = test system: HIF-1β expression in HeLa cells; assay: Western blotting of HIF-1β in HeLa cells; format: cell-based, human; conditions: hypoxia, 12 h, whole-cell lysates
Method in brief: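 HeLa cells were held 12 h under normoxia or hypoxia (1% O₂) at the indicated concentrations. Whole-cell lysates were run on SDS-PAGE, transferred to PVDF and blocked in 5% milk. Anti-HIF-1β ran overnight at 4 °C, secondary 2 h, chemiluminescent detection. Three independent experiments.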

[8] = test system: MMP-9 expression in HeLa cells; assay: Western blotting of MMP-9 in HeLa cells; format: cell-based, human; conditions: 10 μM, 12 h
Method in brief: as §1

HeLa cells [9] = assay: Apoptosis assay; format: cell-based, human
Method in brief: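 HeLa cells (5×10^5/well) adhered for 24 h, then were exposed to 3, 10 or 30 µM for 24 h per methods; the legend gives 12 h under hypoxia. Cells were washed twice in PBS and taken into binding buffer (10 mM HEPES pH 7.4, 140 mM NaCl, 2.5 mM CaCl₂). They were stained with Annexin V-FITC and 2 µg/mL propidium iodide, 15 min, 37 °C, dark, then read by flow cytometry.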

[10] = test system: HeLa cervical cancer xenograft; assay: In vivo antitumor activity, HeLa cervical cancer xenograft; design: species or system athymic Nu/Nu nude mice; conditions: nude mice with HeLa tumors, ip, vs control, p < 0.001
[11] = test system: HIF-1α transcriptional activity in Hep3B cells; assay: HRE luciferase reporter assay; format: cell-based, human
Method in brief: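 Hep3B cells at 60–80% confluence were transfected with an HRE-luciferase plasmid (legend adds pRL-CMV) using Lipofectamine 2000 for 24 h. They were reseeded at 5×10^4/well for 24 h, then treated under hypoxia (1% O₂, 5% CO₂, 94% N₂, 37 °C) at final 0.3–30 µM, triplicate wells. Treatment ran 12–16 h per methods, 24 h per legend. Cells were lysed 1 h and luminescence read.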

[12] = test system: Bax expression in HeLa cells; assay: Western blotting of Bax in HeLa cells; format: cell-based, human; conditions: HeLa cells, 3, 10, 30 μM, 12 h, vs control group
Method in brief: as §1

[13] = test system: nuclear accumulation of HIF-1α in HeLa cells; assay: Immunofluorescence staining of HIF-1α; format: cell-based, human; conditions: 1% O2, 12 h, 30 μM
Method in brief: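 HeLa cells (1×10^4/well) adhered for 24 h and were held under normoxia or hypoxia (1% O₂) for 12 h with or without 30 µM. Processing: 4% paraformaldehyde at room temperature for 30 min, 0.2% Triton X-100, 5% BSA block for 30 min. Anti-HIF-1α ran overnight at 4 °C, secondary 30 min at room temperature, DAPI 30 min. Imaged by fluorescence microscopy at 400×.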

HeLa cells [14] = assay: EdU labeling and immunofluorescence; format: cell-based, human; conditions: HeLa cells, 3, 10, 30 μM, 12 h
Method in brief: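 HeLa cells (5×10^4/well) were plated for 24 h and treated with 3, 10 or 30 µM for 12 h. EdU was pulsed for 1 h. Cells were fixed in 4% paraformaldehyde for 30 min, permeabilised in 0.5% Triton X-100 for 10 min and reacted in 1× Apollo cocktail for 30 min. Nuclei were counterstained with Hoechst 33342 and imaged by fluorescence microscopy.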

Hep3B cells = assay: Cytotoxic; format: cell-based, human; conditions: 24 h, concentrations as high as 30 μM
Method in brief: (§2)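 Hep3B cells in DMEM/10% FBS (5×10^4/well) adhered for 12 h under normoxia. They were exposed for 24 h to final 0.3, 1, 3, 10 and 30 µM, triplicate wells per level. MTT was added for 4 h in the dark, formazan was dissolved in DMSO with 10 min shaking, and absorbance was read at 492 nm. Mean ± SD, n = 3.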

[15] = test system: VEGF protein expression in HeLa cells; assay: Western blotting of VEGF in HeLa cells; format: cell-based, human; conditions: hypoxia, 12 h
Method in brief: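 After 12 h incubation under normoxia or hypoxia (1% O₂) at the indicated concentrations, HeLa cell protein was quantified by BCA and separated by SDS-PAGE onto PVDF. Blots were blocked in 5% milk and probed for VEGF overnight at 4 °C, then secondary 2 h, with chemiluminescent detection. Three independent experiments.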

Cytotoxic = format: cell-based, human; conditions: human, Hep3B cells
Method in brief: as §2

Row | SMILES | migration of HeLa cells (scratch assay) (HeLa cells [1]) | colony formation of cells (HeLa cells [2]) | HIF-1α protein content [3] | number of tumor cells that crossed the transwell chamber (invasion) (HeLa cells [4]) | levels of Bcl-2 [5] | expression levels of cleaved caspase-3 [6] | expression level of HIF-1β [7] | expression levels of MMP-9 [8] | percentage of total apoptotic (early and late) cells (HeLa cells [9]; 3 μM) [%] | percentage of total apoptotic (early and late) cells (HeLa cells [9]; 10 μM) [%] | percentage of total apoptotic (early and late) cells (HeLa cells [9]; 30 μM) [%] | tumor volume [10] | transcriptional activity of HIF-1α (HRE-mediated reporter gene expression) ([11]; hypoxia (1% oxygen), from 0.3 μM upward) | efficacy (HIF-1α transcription inhibition) relative to 20(R)-panaxotriol ([11]; ratio of IC50 values) | expression levels of Bax [12] | HIF-1α expression in the nucleus [13] | number of EdU-positive cells (HeLa cells [14]) | cell viability (MTT) (Hep3B cells) | VEGF protein expression levels [15] | IC50 at 24 h (Cytotoxic) [µM]
1 | CC(C)(C)OC(=O)NCC(=O)OC1CCC2(C)C(C(O)CC3(C)C2CC(O)C2C(C4(C)CCCC(C)(C)O4)CCC23C)C1(C)C (centres unmarked) [A11, 6,12-dihydroxy-4,4,8,10,14-pentamethyl-17-(2,6,6-trimethyltetrahydro-2H-pyran-2-yl)hexadecahydro-1H-cyclopenta[a]phenanthren-3-yl (tert-butoxycarbonyl)glycinate] | decreased | apparently inhibited | dose-dependently reduced | significantly reduced | decreased | significantly increased | almost no influence | significantly reduced | 5.2 | 14.0 | 24.2 | significantly inhibit | dose-dependent inhibited | more than 100 times | increased | not detected | concentration-dependently suppressed | no adverse effects on cell viability | dose-dependent decrease | 
2 | CC1(C)CCCC(C)(C2CCC3(C)C2C(O)CC2C4(C)CCC(OC(=O)[C@@H](N)Cc5c[nH]c6ccccc56)C(C)(C)C4C(O)CC23C)O1 (some centres unmarked) [A13, 6,12-dihydroxy-4,4,8,10,14-pentamethyl-17-(2,6,6-trimethyltetrahydro-2H-pyran-2-yl)hexadecahydro-1H-cyclopenta[a]phenanthren-3-yl tryptophanate] |  |  |  |  |  |  |  |  |  |  |  |  |  |  |  |  |  |  |  | 6.99
